Source: ChEMBL document CHEMBL3763106, “Glucose-derived spiro-isoxazolines are anti-hyperglycemic agents against type 2 diabetes through glycogen phosphorylase inhibition” (Eur J Med Chem, 2016)
The source made the active and inactive calls. The calls are words filed in the database; no cut-off is given here.

Columns and labels:
[1] = biological target: T1, Glycogen phosphorylase, muscle form (Oryctolagus cuniculus, UniProt P00489); test: Inhibition of rabbit muscle glycogen phosphorylase b
T1 sequence (P00489 whole entry): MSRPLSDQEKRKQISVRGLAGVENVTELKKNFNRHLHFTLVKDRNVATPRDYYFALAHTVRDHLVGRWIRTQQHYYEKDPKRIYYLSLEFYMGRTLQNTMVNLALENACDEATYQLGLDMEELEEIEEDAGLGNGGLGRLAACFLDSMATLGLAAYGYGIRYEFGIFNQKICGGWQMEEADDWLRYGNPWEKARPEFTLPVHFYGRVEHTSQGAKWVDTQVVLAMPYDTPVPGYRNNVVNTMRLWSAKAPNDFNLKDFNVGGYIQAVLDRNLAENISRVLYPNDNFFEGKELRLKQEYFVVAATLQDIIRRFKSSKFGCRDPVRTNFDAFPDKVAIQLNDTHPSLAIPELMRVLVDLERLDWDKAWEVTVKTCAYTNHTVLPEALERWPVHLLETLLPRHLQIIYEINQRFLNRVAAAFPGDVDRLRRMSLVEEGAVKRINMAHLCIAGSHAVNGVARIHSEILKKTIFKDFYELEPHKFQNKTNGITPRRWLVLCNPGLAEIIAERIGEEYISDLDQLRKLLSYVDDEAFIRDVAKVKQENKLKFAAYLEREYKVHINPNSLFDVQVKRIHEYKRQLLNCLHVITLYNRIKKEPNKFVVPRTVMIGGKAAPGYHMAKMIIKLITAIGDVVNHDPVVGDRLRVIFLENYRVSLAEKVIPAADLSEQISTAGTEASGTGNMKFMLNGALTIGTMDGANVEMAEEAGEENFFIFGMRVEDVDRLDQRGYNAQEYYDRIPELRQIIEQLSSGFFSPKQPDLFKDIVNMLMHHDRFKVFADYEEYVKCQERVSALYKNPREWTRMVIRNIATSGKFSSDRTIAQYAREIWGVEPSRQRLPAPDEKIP

[2] = biological target: T2, Glycogen phosphorylase, liver form (Rattus norvegicus, UniProt P09811); test: Inhibition of glycogen phosphorylase in Wistar rat hepatocytes assessed as decrease in glucagon stimulated glucose release after 3 hrs by glucose oxidase method; type: cell-based, Hepatocyte
T2 sequence (P09811 whole entry): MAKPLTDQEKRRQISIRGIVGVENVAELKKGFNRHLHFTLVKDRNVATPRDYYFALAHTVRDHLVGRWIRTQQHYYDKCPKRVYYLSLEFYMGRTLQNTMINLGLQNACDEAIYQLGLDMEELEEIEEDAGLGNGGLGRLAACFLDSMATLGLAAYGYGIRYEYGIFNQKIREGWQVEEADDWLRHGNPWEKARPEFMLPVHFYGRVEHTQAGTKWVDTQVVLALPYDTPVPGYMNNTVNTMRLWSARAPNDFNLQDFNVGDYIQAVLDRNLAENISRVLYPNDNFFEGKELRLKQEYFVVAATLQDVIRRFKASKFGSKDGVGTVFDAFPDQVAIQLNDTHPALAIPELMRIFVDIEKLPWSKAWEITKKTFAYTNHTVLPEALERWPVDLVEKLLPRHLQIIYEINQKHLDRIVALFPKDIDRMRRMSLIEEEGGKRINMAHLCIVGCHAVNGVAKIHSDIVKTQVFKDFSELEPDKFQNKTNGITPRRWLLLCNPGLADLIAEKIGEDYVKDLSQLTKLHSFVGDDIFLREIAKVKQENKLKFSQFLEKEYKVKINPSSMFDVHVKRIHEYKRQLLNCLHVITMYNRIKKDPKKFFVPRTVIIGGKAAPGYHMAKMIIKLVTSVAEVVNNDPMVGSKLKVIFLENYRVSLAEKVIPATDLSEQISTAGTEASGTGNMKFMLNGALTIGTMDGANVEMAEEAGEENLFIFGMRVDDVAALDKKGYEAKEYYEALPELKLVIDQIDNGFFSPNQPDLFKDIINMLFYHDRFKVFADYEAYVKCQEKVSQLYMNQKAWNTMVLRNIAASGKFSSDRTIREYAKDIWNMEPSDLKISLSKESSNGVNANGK
Outline: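 Hepatocytes from male Wistar rats (160-220 g) isolated by two-step perfusion, viability >75%. Seeded at 830,000 cells/well, then cultured 24 h with 100 nM dexamethasone. Incubated 3 h in Hepes-bicarbonate buffer pH 7.4 with 0.1% BSA, 100 nM glucagon and inhibitor at several concentrations. Supernatant glucose measured by glucose oxidase (A492). IC50 taken from % of glucagon-stimulated value, mean of three independent experiments.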

[3] = biological target: T3, Glycogen phosphorylase, liver form (Homo sapiens, UniProt P06737); test: Inhibition of glycogen phosphorylase in human hepatocytes assessed as decrease in glucagon stimulated glucose release after 3 hrs by glucose oxidase method; type: cell-based, Hepatocyte
T3 sequence (P06737 whole entry): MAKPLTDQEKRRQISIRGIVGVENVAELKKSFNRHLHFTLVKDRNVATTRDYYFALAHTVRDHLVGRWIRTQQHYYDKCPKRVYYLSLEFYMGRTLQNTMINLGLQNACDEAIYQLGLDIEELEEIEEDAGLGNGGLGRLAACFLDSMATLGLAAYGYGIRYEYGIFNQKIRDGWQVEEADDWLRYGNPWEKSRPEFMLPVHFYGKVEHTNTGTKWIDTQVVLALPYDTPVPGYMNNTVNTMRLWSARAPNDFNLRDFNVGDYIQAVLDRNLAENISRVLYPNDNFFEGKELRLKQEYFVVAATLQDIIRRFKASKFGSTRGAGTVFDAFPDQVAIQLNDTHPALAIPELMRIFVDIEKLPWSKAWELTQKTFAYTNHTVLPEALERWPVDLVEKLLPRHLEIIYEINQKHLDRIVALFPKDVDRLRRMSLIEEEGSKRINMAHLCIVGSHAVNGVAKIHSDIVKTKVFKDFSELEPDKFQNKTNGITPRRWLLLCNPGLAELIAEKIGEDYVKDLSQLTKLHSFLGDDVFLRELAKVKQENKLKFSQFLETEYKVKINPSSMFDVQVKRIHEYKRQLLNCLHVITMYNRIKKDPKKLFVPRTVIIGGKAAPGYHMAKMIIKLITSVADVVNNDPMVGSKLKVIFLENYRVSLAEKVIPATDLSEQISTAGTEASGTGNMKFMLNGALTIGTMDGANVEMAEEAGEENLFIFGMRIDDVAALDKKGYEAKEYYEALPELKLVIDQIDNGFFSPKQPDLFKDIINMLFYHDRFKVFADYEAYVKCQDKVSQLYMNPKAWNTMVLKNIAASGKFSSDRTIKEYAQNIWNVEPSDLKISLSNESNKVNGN
Outline: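 Human hepatocytes isolated by two-step perfusion of surgical liver pieces and seeded at 1×10⁶/well. Glycogen-loaded for 20 h in medium containing insulin, dexamethasone and 4.5 g/L glucose. Then 3 h in glucose-free DMEM with 100 nM glucagon and inhibitor at several concentrations. Supernatant glucose measured by glucose oxidase (A492). IC50 from % of glucagon-stimulated value, triplicates across 3-5 cultures.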

[4] = biological target: T3, Glycogen phosphorylase, liver form; test: Inhibition of glycogen phosphorylase in human hepatocytes assessed as glucagon stimulated glycogen content after 3 hrs by colorimetric GOD method; type: cell-based, Hepatocyte
Outline: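 Human hepatocytes, glycogen-loaded 20 h, then 3 h in glucose-free DMEM with 100 nM glucagon and inhibitor. Washed cells digested with amyloglucosidase (0.75 UI/mL, acetate pH 4.8) for 2 h at 40 °C. Released glucose quantified by glucose oxidase. IC50 from % of glucagon-stimulated glycogen, triplicates across 3-5 cultures.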

[5] = biological target: T1, Glycogen phosphorylase, muscle form; test: Competitive inhibition of rabbit muscle glycogen phosphorylase b by Lineweaver-Burk plot analysis in presence of glucose 1-phosphate
Rattus norvegicus [6] = test: Anti-hyperglycemic activity in Zucker fa/fa rat model assessed as decrease in liver glucose production at 7.5 mg/kg, po administered as single dose for 20 mins followed by glucagon challenge measured for 45 mins by glucose oxidase method; type: functional; set-up: scale not given: the % may be the effect or the level left
Outline: (§1)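 Acute glucagon challenge in male Zucker fa/fa rats, 10-13 weeks old, 3 treated and 3 vehicle per experiment. Single oral dose (7.5-90 mg/kg range; vehicle 4-5 mL/kg po) given 65 min before the final blood glucose reading. Glucagon 200 µg/kg SC. Tail-vein plasma taken at 0, 10, 20 and 45 min, glucose by glucose oxidase. Hepatic glucose production read as 45-min AUC.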

Rattus norvegicus [7] = test: Anti-hyperglycemic activity in Zucker fa/fa rat model assessed as decrease in liver glucose production at 15 mg/kg, po administered as single dose for 20 mins followed by glucagon challenge measured for 45 mins by glucose oxidase method; type: functional; set-up: scale not given: the % may be the effect or the level left; outline: as §1
Rattus norvegicus [8] = test: Anti-hyperglycemic activity in Zucker fa/fa rat model assessed as decrease in liver glucose production at 30 mg/kg, po administered as single dose for 20 mins followed by glucagon challenge measured for 45 mins by glucose oxidase method; type: functional; set-up: scale not given: the % may be the effect or the level left; outline: as §1
Rattus norvegicus [9] = test: Anti-hyperglycemic activity in Zucker fa/fa rat model assessed as decrease in liver glucose production at 60 mg/kg, po administered as single dose for 20 mins followed by glucagon challenge measured for 45 mins by glucose oxidase method; type: functional; set-up: scale not given: the % may be the effect or the level left; outline: as §1
Rattus norvegicus [10] = test: Anti-hyperglycemic activity in Zucker fa/fa rat model assessed as decrease in hepatic glucose production at 30 mg/kg, po administered for 4 days followed by glucagon challenge for 2 days measured for 45 mins; type: functional; set-up: scale not given: the % may be the effect or the level left
Outline: (§2)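 Male Zucker fa/fa rats, 10-13 weeks old, after 5 days of stabilization; 3 dosed and 3 vehicle controls. Daily oral dosing at 30 mg/kg for 4 days, then glucagon challenge (200 µg/kg, scapular SC). Tail-vein blood taken at 0, 10, 20 and 45 min. Plasma glucose by glucose oxidase, insulin by radioimmunoassay, each expressed as delta from basal. Glucose output given as 45-min AUC.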

Rattus norvegicus [11] = test: Anti-hyperglycemic activity in glucagon challenged Zucker fa/fa rat model assessed as decrease in insulinemia at 30 mg/kg, po administered for 6 days measured for 60 mins post last dose by OGTT relative to control; type: functional, organism-based
Outline: (§3)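 Zucker fa/fa rats received 30 mg/kg po daily for 6 days, with a glucagon challenge after day 4. They were then fasted overnight and given an OGTT (glucose 3 g/kg). Tail-vein plasma glucose measured by glucose oxidase and insulin by radioimmunoassay, each expressed as delta from basal per rat.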

Rattus norvegicus [12] = test: Anti-hyperglycemic activity in glucagon challenged Zucker fa/fa rat model assessed as decrease in glycaemia at 30 mg/kg, po administered for 6 days measured for 60 mins post last dose by OGTT relative to control; type: functional, organism-based; outline: as §3
Rattus norvegicus [13] = test: Anti-hyperglycemic activity in po dosed Zucker fa/fa rat model assessed as decrease in liver glucose production administered 20 mins followed by glucagon challenge measured for 45 mins by glucose oxidase method; type: functional, organism-based; outline: as §1
Rattus norvegicus [14] = test: Anti-hyperglycemic activity in Zucker fa/fa rat model assessed as decrease in insulin output at 30 mg/kg, po administered for 4 days followed by glucagon challenge for 2 days measured for 45 mins; type: functional, organism-based; outline: as §2

OC[C@H]1O[C@@]2(CC(c3ccc4c(c3)OCCO4)=NO2)[C@H](O)[C@@H](O)[C@@H]1O
IC50 [1]: 13.3 µM | IC50 [2]: > 100 µM | IC50 [3]: > 100 µM | IC50 [4]: > 100 µM

OC[C@H]1O[C@@]2(CC(c3c[nH]c4ccccc34)=NO2)[C@H](O)[C@@H](O)[C@@H]1O
IC50 [1]: 800 µM

CSc1ccc(C2=NO[C@@]3(C2)O[C@H](CO)[C@@H](O)[C@H](O)[C@H]3O)cc1
IC50 [1]: 5.6 µM | IC50 [2]: > 100 µM | IC50 [3]: > 100 µM | IC50 [4]: > 100 µM

O=C1CNC(=O)[C@@]2(N1)O[C@H](CO)[C@@H](O)[C@H](O)[C@H]2O
Ki [5]: 59.7 µM

OC[C@H]1O[C@@]2(CC(c3cc4ccccc4c4ccccc34)=NO2)[C@H](O)[C@@H](O)[C@@H]1O
IC50 [1]: 80.5 µM | IC50 [2]: > 100 µM | IC50 [3]: > 100 µM | IC50 [4]: > 100 µM

OC[C@H]1O[C@@]2(CC(c3cc4ccccc4s3)=NO2)[C@H](O)[C@@H](O)[C@@H]1O
IC50 [1]: 10 µM

COc1ccc2cc(C3=NO[C@@]4(C3)O[C@H](CO)[C@@H](O)[C@H](O)[C@H]4O)ccc2c1
IC50 [1]: 27.7 µM

OC[C@H]1O[C@@]2(CC(c3cc4ccccc4o3)=NO2)[C@H](O)[C@@H](O)[C@@H]1O
IC50 [1]: 25 µM

OC[C@H]1O[C@@]2(CC(c3ccc4ccccc4c3)=NO2)[C@H](O)[C@@H](O)[C@@H]1O
IC50 [2]: 36 µM | IC50 [3]: 20 µM | IC50 [4]: 14.2 µM | Activity (Rattus norvegicus [6]): 3% | Activity (Rattus norvegicus [7]): 18% | Activity (Rattus norvegicus [8]): 30% | Activity (Rattus norvegicus [9]): 33% | Activity (Rattus norvegicus [10]): 19% | Activity (Rattus norvegicus [11]): Active | Activity (Rattus norvegicus [12]): inactive | Activity (Rattus norvegicus [13]): Dose-dependent effect | Activity (Rattus norvegicus [14]): Active

CC(=O)OC[C@H]1O[C@@]2(CC(c3ccc4ccccc4c3)=NO2)[C@H](OC(C)=O)[C@@H](OC(C)=O)[C@@H]1OC(C)=O
IC50 [2]: 13.6 µM | IC50 [3]: 2.5 µM | IC50 [4]: 2.38 µM

OC[C@H]1O[C@@]2(CC(c3ccc4cc(O)ccc4c3)=NO2)[C@H](O)[C@@H](O)[C@@H]1O
IC50 [1]: 1.54 µM | IC50 [2]: 30.1 µM | IC50 [3]: 22.2 µM | IC50 [4]: 13.8 µM

OC[C@H]1O[C@@]2(CC(c3ccc4c(c3)OCO4)=NO2)[C@H](O)[C@@H](O)[C@@H]1O
IC50 [1]: 81.3 µM | IC50 [2]: > 100 µM | IC50 [3]: > 100 µM | IC50 [4]: > 100 µM

COc1cc(OC)cc(C2=NO[C@@]3(C2)O[C@H](CO)[C@@H](O)[C@H](O)[C@H]3O)c1
IC50 [1]: 325 µM | IC50 [2]: > 100 µM | IC50 [3]: > 100 µM | IC50 [4]: > 100 µM

OC[C@H]1O[C@@]2(CC(c3nc4ccccc4s3)=NO2)[C@H](O)[C@@H](O)[C@@H]1O
IC50 [1]: 6.1 µM

OC[C@H]1O[C@@]2(CC(c3cc4ccccc4[nH]3)=NO2)[C@H](O)[C@@H](O)[C@@H]1O
IC50 [1]: 280 µM
